Laboratory results published in ChEMBL document CHEMBL1143198, “Potent, nonpeptide inhibitors of human mast cell tryptase. Synthesis and biological evaluation of novel spirocyclic piperidine amide derivatives” (Bioorg Med Chem Lett, 2008).
The source made the active and inactive calls. No cut-off for these calls is given here.

Key:
[1] = Inhibition of human lung beta tryptase by chromogenic assay
[2] = biological target: Trypsin (Homo sapiens, UniProt P07477+P07478+P35030); assay: Inhibition of human trypsin by chromogenic assay; format: protein assay
[3] = tested on: Plasma; assay: Drug level in sheep plasma; format: ADME, cell-free, Ovis aries
[4] = tested on: Cavia porcellus; assay: Antiinflammatory activity in ovalbumin-sensitized guinea pig asthma model assessed as reduction in total WBC cell count at 20 mg/kg, po BID for 3 days relative to control; format: functional; set-up: scale not given: the % may be the effect or the level left
Method in brief: (§1)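 Ovalbumin-sensitized guinea pigs received the benzoate salt orally at 20 mg/kg twice daily for 3 days, then once on Day 4 at 2 h before ovalbumin challenge.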

[5] = tested on: Cavia porcellus; assay: Antiinflammatory activity in ovalbumin-sensitized guinea pig asthma model assessed as increase in dynamic lung compliance at 20 mg/kg, po BID for 3 days relative to control; format: functional
Method in brief: as §1

[6] = tested on: Cavia porcellus; assay: Antiinflammatory activity in ovalbumin-sensitized guinea pig asthma model assessed as reduction in total lung resistance at 20 mg/kg, po BID for 3 days relative to control; format: functional; set-up: scale not given: the % may be the effect or the level left
Method in brief: as §1

[7] = species: Homo sapiens; assay: Ratio of IC50 for human trypsin to IC50 for human tryptase
Method in brief: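 Human lung β-tryptase: 1 nM, H-D-HHT-Ala-Arg-pNA 500 µM, Tris/Hepes/NaCl/PEG buffer, pH 7.4. Human pancreatic trypsin: 1.8 nM, N-α-Z-D-Arg-Gly-Arg-pNA 60 µM, 200 mM NaCl, 50 mM Hepes, 0.5% octyl glucoside, pH 7.4.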

[8] = Oral bioavailability in rat; format: ADME, organism-based; settings: in vivo
[9] = biological target: Cytochrome P450 1A2 (Homo sapiens, UniProt P05177); assay: Inhibition of human CYP1A2; format: ADME
Cytochrome P450 1A2, sequence (P05177 whole entry): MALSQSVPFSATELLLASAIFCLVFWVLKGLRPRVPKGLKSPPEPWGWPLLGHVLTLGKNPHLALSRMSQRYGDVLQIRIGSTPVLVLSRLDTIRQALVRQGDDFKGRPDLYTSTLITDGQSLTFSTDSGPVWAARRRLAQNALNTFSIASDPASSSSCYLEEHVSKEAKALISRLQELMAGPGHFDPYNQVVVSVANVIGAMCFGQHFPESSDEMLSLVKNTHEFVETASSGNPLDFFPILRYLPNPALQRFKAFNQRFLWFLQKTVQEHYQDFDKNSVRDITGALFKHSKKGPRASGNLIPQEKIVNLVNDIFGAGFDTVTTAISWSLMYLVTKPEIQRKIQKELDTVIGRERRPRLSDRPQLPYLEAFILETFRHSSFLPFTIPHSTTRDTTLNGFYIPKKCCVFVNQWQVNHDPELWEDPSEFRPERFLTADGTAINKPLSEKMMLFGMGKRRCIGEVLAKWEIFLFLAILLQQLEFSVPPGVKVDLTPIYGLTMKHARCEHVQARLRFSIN
Method in brief: (§2)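 IC50 for cytochrome P450 isozyme inhibition was measured in isolated human liver microsomes.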

[10] = Metabolic stability in human liver microsomes after 60 mins; format: ADME, Microsome; settings: read-out: Stability
[11] = tested on: Rattus norvegicus; assay: Volume of distribution in orally dosed rat; format: ADME, organism-based; settings: in vivo, po
[12] = Metabolic stability in human liver microsomes assessed as half life; format: ADME, Microsome
[13] = Cmax in orally dosed rat; format: ADME, organism-based; set-up: route oral; settings: in vivo, po
[14] = biological target: Cytochrome P450 2D6 (Homo sapiens, UniProt P10635); assay: Inhibition of human CYP2D6; format: ADME
Cytochrome P450 2D6, sequence (P10635 whole entry): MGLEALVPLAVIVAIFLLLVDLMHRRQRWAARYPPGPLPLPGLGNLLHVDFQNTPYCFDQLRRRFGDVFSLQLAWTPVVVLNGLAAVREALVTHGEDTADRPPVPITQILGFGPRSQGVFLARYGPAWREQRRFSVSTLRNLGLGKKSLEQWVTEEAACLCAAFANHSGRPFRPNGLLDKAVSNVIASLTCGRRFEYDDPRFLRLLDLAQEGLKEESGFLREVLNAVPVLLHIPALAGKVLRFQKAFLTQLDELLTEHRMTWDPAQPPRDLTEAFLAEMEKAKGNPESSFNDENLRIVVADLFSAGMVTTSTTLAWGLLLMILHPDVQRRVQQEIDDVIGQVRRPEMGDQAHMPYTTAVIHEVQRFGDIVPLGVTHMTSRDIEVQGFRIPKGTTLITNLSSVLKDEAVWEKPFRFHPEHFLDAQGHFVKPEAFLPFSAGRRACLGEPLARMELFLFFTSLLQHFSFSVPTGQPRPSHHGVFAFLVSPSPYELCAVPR
Method in brief: as §2

[15] = biological target: Amine oxidase [flavin-containing] B (Homo sapiens, UniProt P27338); assay: Inhibition of monoamine oxidase B
[16] = biological target: Cytochrome P450 2C9 (Homo sapiens, UniProt P11712); assay: Inhibition of human CYP2C9; format: ADME
Cytochrome P450 2C9, sequence (P11712 whole entry): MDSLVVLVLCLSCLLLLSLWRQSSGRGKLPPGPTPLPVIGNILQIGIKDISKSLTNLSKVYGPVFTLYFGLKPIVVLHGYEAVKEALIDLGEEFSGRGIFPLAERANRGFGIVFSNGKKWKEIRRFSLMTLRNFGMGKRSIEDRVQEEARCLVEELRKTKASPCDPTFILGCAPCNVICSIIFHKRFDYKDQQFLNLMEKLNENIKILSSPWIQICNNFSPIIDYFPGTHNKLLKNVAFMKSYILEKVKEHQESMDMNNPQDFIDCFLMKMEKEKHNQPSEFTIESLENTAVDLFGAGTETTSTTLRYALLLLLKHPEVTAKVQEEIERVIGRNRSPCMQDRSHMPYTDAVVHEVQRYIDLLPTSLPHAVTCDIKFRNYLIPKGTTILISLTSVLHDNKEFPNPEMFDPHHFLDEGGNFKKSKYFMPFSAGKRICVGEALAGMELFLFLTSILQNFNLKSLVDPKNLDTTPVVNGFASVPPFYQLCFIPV
Method in brief: as §2

[17] = Half life in orally dosed rat; format: ADME, organism-based; settings: in vivo, po
[18] = Oral bioavailability in dog; format: ADME, organism-based, Canis lupus familiaris; settings: in vivo
[19] = biological target: Amine oxidase [flavin-containing] A (Homo sapiens, UniProt P21397); assay: Inhibition of monoamine oxidase A
[20] = tested on: Canis familiaris; assay: Volume of distribution in orally dosed dog; format: ADME, organism-based, Canis lupus familiaris; settings: in vivo, po
[21] = biological target: Cytochrome P450 3A4 (Homo sapiens, UniProt P08684); assay: Inhibition of human CYP3A4; format: ADME
Cytochrome P450 3A4, sequence (P08684 whole entry): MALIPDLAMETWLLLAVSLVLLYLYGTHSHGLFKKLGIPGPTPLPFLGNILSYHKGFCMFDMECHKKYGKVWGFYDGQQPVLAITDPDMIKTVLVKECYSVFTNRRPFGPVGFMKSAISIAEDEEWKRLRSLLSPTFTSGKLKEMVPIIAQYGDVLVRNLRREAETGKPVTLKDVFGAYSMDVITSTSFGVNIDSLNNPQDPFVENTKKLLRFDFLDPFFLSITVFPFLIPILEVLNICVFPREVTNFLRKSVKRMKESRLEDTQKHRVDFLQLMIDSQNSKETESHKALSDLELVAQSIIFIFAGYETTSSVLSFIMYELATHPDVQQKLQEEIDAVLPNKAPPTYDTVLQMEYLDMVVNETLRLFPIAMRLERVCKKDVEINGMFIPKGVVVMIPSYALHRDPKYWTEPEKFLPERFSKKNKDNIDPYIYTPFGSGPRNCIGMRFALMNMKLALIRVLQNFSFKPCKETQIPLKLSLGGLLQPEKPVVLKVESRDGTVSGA
Method in brief: as §2

[22] = Half life in orally dosed dog; format: ADME, organism-based, Canis lupus familiaris; settings: in vivo, po
[23] = biological target: Cytochrome P450 2C19 (Homo sapiens, UniProt P33261); assay: Inhibition of human CYP2C19; format: ADME
Method in brief: as §2

[24] = tested on: monoamine oxidase B; assay: Stability in presence of monoamine oxidase B after 30 mins; format: ADME; settings: read-out: Stability
Method in brief: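 The compound was tested as an MAO-B substrate, with parent remaining measured at 30 min. Benzylamine was run as a reference substrate.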

[25] = Cmax in orally dosed dog; format: ADME, organism-based, Canis lupus familiaris; set-up: route oral; settings: in vivo, po
[26] = species: Homo sapiens; assay: Inhibition of human recombinant beta tryptase at 50 uM by chromogenic assay; settings: in the assay text read “human lung beta tryptase” for “human recombinant beta tryptase”
Method in brief: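 A405 followed for 15 min at 22 °C after enzyme addition. Percent inhibition at 50 µM compared initial velocities with and without inhibitor.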

[27] = biological target: Tissue-type plasminogen activator (Homo sapiens) (UniProt P00750); assay: Inhibition of tPA at 10 uM
Tissue-type plasminogen activator (Homo sapiens), sequence (P00750 36-562 limits assumed): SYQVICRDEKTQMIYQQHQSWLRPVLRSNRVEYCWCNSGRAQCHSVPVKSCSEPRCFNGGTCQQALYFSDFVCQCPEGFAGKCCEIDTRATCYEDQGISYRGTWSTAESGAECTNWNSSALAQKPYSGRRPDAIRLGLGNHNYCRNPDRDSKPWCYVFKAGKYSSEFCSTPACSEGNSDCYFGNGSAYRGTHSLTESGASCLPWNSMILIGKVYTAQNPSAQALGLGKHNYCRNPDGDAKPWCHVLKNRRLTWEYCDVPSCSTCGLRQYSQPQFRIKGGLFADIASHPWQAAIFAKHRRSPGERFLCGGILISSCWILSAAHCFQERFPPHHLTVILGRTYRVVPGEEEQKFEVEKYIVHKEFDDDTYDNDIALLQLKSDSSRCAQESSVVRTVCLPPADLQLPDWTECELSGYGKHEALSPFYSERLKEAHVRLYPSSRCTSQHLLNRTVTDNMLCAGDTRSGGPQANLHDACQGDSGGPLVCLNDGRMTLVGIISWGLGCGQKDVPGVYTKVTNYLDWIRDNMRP

[28] = tested on: Ovis aries; assay: Antiinflammatory activity in Ascaris suum-sensitized sheep asthma model assessed as increase in airway hyperactivity at 30 mg/kg, po BID after 24 hrs relative to carbachol; format: functional, organism-based; set-up: dose 30 mg/kg
Method in brief: (§3)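 Conscious, antigen-sensitized allergic sheep were dosed by oral gavage with the benzoate salt at 30 mg/kg twice on Day 1, and on Day 2 at 2 h before antigen challenge. Airway resistance (SR_L) was monitored for 8 h after challenge: early phase 0–4 h, late phase 4–8 h. Airway hyper-reactivity to carbachol (PC₄₀₀) was measured at 24 h.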

[29] = tested on: Ovis aries; assay: Antiinflammatory activity in Ascaris suum-sensitized sheep asthma model assessed as blockade of late-phase airway response at 30 mg/kg, po BID after 8 hrs; format: functional, organism-based; set-up: dose 30 mg/kg
Method in brief: as §3

[30] = biological target: Prothrombin (Homo sapiens) (UniProt P00734); assay: Inhibition of thrombin at 10 uM
[31] = biological target: Coagulation factor X (Homo sapiens) (UniProt P00742); assay: Inhibition of factor 10a at 50 uM
Coagulation factor X (Homo sapiens), sequence (P00742 41-179 limits assumed): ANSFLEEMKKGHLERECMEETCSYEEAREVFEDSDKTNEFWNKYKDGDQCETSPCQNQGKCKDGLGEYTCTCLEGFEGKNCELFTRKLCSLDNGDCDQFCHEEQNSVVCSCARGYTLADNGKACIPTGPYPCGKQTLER
Coagulation factor X (Homo sapiens), sequence (P00742 235-488 limits assumed): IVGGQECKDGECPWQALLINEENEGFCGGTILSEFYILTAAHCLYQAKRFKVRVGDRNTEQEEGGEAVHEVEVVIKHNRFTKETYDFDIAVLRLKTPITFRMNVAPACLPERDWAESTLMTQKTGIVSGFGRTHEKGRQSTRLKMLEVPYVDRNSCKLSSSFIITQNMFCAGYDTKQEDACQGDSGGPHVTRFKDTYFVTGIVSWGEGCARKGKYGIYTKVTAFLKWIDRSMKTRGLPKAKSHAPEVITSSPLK

[32] = biological target: Neutrophil elastase (Homo sapiens) (UniProt P08246); assay: Inhibition of human leukocyte elastase at 10 uM
Neutrophil elastase (Homo sapiens), sequence (P08246 whole entry): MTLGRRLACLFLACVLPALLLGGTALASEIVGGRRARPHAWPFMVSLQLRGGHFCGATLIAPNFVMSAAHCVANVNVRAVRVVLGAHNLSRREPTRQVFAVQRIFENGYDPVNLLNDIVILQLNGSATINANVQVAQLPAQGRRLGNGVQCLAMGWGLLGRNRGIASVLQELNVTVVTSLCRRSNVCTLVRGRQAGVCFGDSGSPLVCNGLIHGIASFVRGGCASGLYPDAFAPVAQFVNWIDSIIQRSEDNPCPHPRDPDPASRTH

[33] = Inhibition of chymotrypsin at 10 uM
[34] = biological target: Plasminogen (Homo sapiens) (UniProt P00747); assay: Inhibition of plasmin at 10 uM
Plasminogen (Homo sapiens), sequence (P00747 97-580 limits assumed): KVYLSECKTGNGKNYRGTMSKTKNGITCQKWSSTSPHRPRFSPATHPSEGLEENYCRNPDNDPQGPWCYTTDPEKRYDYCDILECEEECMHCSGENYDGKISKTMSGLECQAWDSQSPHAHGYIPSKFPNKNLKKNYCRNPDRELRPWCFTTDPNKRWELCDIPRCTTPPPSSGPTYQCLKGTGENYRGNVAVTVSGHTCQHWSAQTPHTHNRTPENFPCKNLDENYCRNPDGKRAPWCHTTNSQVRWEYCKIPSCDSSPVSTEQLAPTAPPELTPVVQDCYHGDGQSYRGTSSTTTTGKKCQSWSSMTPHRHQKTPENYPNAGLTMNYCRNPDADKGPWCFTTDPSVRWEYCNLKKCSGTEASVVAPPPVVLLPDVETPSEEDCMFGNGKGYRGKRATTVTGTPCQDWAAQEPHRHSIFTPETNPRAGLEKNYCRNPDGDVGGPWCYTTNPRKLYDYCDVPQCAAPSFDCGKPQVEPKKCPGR
Plasminogen (Homo sapiens), sequence (P00747 581-810 limits assumed): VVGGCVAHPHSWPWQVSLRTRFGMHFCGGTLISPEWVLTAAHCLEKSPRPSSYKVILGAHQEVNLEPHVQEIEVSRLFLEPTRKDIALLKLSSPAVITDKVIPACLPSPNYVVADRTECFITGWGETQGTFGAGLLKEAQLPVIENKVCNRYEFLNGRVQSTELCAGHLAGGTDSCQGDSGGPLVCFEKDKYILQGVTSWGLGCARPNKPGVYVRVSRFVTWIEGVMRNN

[35] = biological target: Chymase (Homo sapiens) (UniProt P23946); assay: Inhibition of chymase at 50 uM
Chymase (Homo sapiens), sequence (P23946 whole entry): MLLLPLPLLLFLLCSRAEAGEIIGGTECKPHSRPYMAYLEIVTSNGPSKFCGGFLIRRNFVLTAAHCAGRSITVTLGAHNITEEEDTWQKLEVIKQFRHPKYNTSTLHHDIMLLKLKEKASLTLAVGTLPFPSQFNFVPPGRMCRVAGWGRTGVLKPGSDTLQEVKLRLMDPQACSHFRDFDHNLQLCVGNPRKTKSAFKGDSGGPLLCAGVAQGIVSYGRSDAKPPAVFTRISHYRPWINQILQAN

[36] = Inhibition of streptokinase at 10 uM
[37] = biological target: Cathepsin G (Homo sapiens) (UniProt P08311); assay: Inhibition of cathepsin G at 50 uM
Cathepsin G (Homo sapiens), sequence (P08311 whole entry): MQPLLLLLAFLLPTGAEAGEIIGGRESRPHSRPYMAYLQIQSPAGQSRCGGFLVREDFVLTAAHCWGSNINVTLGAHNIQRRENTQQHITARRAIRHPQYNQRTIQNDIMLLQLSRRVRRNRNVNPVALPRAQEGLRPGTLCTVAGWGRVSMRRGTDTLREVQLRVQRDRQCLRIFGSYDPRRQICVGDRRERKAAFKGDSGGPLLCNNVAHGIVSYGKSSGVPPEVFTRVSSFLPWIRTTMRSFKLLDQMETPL

[38] = biological target: Plasma kallikrein (Homo sapiens) (UniProt P03952); assay: Inhibition of kallikrein at 10 uM
[39] = tested on: Ovis aries; assay: Antiinflammatory activity in Ascaris suum-sensitized sheep asthma model assessed as blockade of early-phase airway response at 30 mg/kg, po BID after 8 hrs; format: functional, organism-based; set-up: dose 30 mg/kg
Method in brief: as §3

[40] = biological target: Urokinase-type plasminogen activator (Homo sapiens) (UniProt P00749); assay: Inhibition of uPA at 10 uM
[41] = biological target: Coagulation factor VII (Homo sapiens) (UniProt P08709); assay: Inhibition of factor 7a at 10 uM
Coagulation factor VII (Homo sapiens), sequence (P08709 61-212 limits assumed): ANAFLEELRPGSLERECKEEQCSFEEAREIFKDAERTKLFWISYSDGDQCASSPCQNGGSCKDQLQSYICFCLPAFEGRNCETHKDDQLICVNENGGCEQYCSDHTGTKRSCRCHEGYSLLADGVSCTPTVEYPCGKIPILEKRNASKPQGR
Coagulation factor VII (Homo sapiens), sequence (P08709 213-466 limits assumed): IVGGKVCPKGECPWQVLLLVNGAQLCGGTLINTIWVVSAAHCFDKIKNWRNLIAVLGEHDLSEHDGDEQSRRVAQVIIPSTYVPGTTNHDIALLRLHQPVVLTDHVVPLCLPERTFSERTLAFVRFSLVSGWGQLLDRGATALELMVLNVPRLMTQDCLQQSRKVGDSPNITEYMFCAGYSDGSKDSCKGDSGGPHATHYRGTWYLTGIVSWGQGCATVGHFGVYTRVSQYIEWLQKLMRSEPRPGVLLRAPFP

| SMILES | IC50 [1] [nM] | Ki [1] [nM] | IC50 [2] [nM] | also measured |
| --- | --- | --- | --- | --- |
| Cc1ccccc1C#Cc1ccc(C(=O)N2CCC3(CC2)COc2ccc(CN)cc23)o1 | 1.2 | 4 | 12000 | – |
| NCc1ccc2c(c1)C1(CCN(C(=O)c3ccc(CCc4ccccc4)o3)CC1)CO2 | 82 | – | 47000 | – |
| NCc1cccc(C2CCN(C(=O)c3ccc(C#Cc4ccccc4)o3)CC2)c1 | – | 8.7 | – | – |
| N/N=C(\N)c1ccc2c(c1)C1(CCN(C(=O)c3ccc(C#Cc4ccccc4)o3)CC1)CO2 | 59 | – | > 50000 | – |
| NCc1ccc2c(c1)C1(CCN(C(=O)c3ccc(C#Cc4ccccc4)o3)CC1)CN2S(=O)(=O)c1ccccc1 | 5.7 | 16 | 6700 | – |
| CC(C)(C)c1ccc(C#Cc2ccc(C(=O)N3CCC4(CC3)COc3ccc(CN)cc34)o2)cc1 | 700 | – | 13000 | – |
| NCc1ccc2c(c1)C1(CCN(C(=O)c3ccc(C#Cc4ccccc4)o3)CC1)CO2.O=C(O)c1ccccc1 | – | – | – | concentration [3]: 400 nM; Activity [4]: 20%; Activity [5]: 65%; Activity [6]: 90% |
| NCc1ccc2c(c1)C1(CCN(C(=O)c3ccc(C#Cc4ccccc4F)o3)CC1)CO2 | 4.3 | 3 | 12000 | – |
| NCc1ccc2c(c1)C1(CCN(C(=O)c3ccc(C#Cc4ccc(O)cc4)o3)CC1)CO2 | 3200 | – | 23000 | – |
| C/N=C(/N)c1ccc2c(c1)C1(CCN(C(=O)c3ccc(C#Cc4ccccc4)o3)CC1)CO2 | 780 | – | > 50000 | – |
| CC(=O)N1C[C@H](O)C[C@H]1C(=O)NC(CCCNC(=N)N)C(=O)c1nc2ccccc2s1 (some centres not stated) | 13 | 10 | – | – |
| Cc1ccc(C#Cc2ccc(C(=O)N3CCC4(CC3)COc3ccc(CN)cc34)o2)cc1 | 8.3 | – | 13000 | – |
| NCc1ccc2c(c1)C1(CC2)CCN(C(=O)c2ccc(C#Cc3ccccc3)o2)CC1 | 3.1 | – | 7700 | – |
| NCc1cccc(C2CCN(C(=O)c3ccc(C#Cc4ccccc4F)o3)CC2)c1 | – | 31 | – | – |
| CC(=O)N1CC2(CCN(C(=O)c3ccc(C#Cc4ccccc4)o3)CC2)c2cc(CN)ccc21 | 15 | – | > 50000 | – |
| NCc1ccc2c(c1)C1(CCN(C(=O)c3ccc(-c4ccccc4)o3)CC1)CO2 | 28 | – | 8600 | – |
| NCc1ccc2c(c1)C1(CCN(C(=O)c3ccc(Sc4ccccc4)o3)CC1)CO2 | 90 | – | 9100 | – |
| N=C(N)c1ccc2c(c1)C1(CCN(C(=O)c3ccc(C#Cc4ccccc4)o3)CC1)CO2 | 4.5 | – | 1400 | Ratio IC50 [7]: 300 |
| CS(=O)(=O)N1CC2(CCN(C(=O)c3ccc(C#Cc4ccccc4)o3)CC2)c2cc(CN)ccc21 | 1.8 | 7.1 | > 50000 | – |
| NCc1ccc2c(c1)C1(CCN(C(=O)c3ccc(C#Cc4ccccc4)o3)CC1)CO2 [listing 1 of 2 here] | – | – | 18000 | bioavailability [8]: 100%; IC50 [9]: > 20000 nM; remaining at 1 h [10]: 100%; Vd [11]: 17 L/kg; half-life [12]: > 1.67 h; Ki [2]: 2500 nM; Cmax [13]: 1100 nM; IC50 [14]: > 20000 nM; IC50 [15]: 72000 nM; IC50 [16]: > 20000 nM; half-life [17]: 7 h; bioavailability [18]: 65%; IC50 [19]: 23000 nM; Vd [20]: 16 L/kg; IC50 [21]: > 20000 nM; half-life [22]: 27 h; IC50 [23]: > 20000 nM; remaining at 0.5 h [24]: 95%; Cmax [25]: 900 nM |
| NCc1ccc2c(c1)C1(CCN(C(=O)c3ccc(C#Cc4ccccc4)o3)CC1)CN2 | 23 | – | > 50000 | – |
| NC(=O)c1ccc2c(c1)C1(CCN(C(=O)c3ccc(C#Cc4ccccc4)o3)CC1)CO2 | – | – | 39000 | inhibition [26]: 29% |
| NCc1ccc2c(c1)C1(CCN(C(=O)c3ccc(C#Cc4ccccc4Cl)o3)CC1)CO2 | 5.2 | 3.4 | 38000 | – |
| NCc1ccc2c(c1)C1(CCN(C(=O)c3ccc(C#Cc4ccccc4)o3)CC1)CO2 [listing 2 of 2 here] | – | – | – | inhibition [27]: < 15%; Activity [28]: Active; Activity [29]: Active; inhibition [30]: < 15%; inhibition [31]: < 30%; inhibition [32]: < 15%; inhibition [33]: < 15%; inhibition [34]: < 15%; inhibition [35]: < 30%; inhibition [36]: < 15%; inhibition [37]: < 30%; inhibition [38]: < 15%; Activity [39]: inactive; inhibition [40]: < 15%; inhibition [41]: < 15% |
| COc1ccccc1C#Cc1ccc(C(=O)N2CCC3(CC2)COc2ccc(CN)cc23)o1 | 13 | – | 5500 | – |
